# Measured values from different studies.
# Each line is one published result; the experiments were not run side by side.
# Target: Citron Rho-interacting kinase (CIT, Homo sapiens, UniProt O14578)
Structure (SMILES),assay,conditions,remaining binding
Cc1cnc(Nc2ccc(C(=O)N3CCC(N4CCCC4)CC3)cc2)nc1-c1cc2ccccc2s1,"binding, competition with immobilised ligand",1 µM,65%
C[C@H]1CCN(c2nccc(-c3cnn4ncccc34)n2)C1,binding,1 µM,69%
Nc1ncc2c(n1)-c1c([nH]c3ccc(C#CC4CC4)cc13)CCCC2,"binding, competition with immobilised ligand",1 µM,88%
F[C@@H]1CCN(c2nccc(-c3cnn4ncccc34)n2)C1,binding,1 µM,75%
c1ccc(N2CCN(Cc3nc4ccccc4[nH]3)CC2)nc1,"binding, competition with immobilised ligand",1 µM,88%
COc1ccnn2ncc(-c3ccnc(N(C)C)n3)c12,binding,1 µM,95%
CCOC(=O)c1cc2cc(-c3cc(C(=O)NCc4ccc(C(=O)O)cc4)nn3C)ccc2[nH]1,"cell-free assay, competition with immobilised ligand",0.1 µM,100%
O=C(NCCCN1CCOCC1)c1ccc(Nc2ncc(Cl)c(-c3ccc(Cl)s3)n2)cc1,"binding, competition with immobilised ligand",1 µM,63%
O=c1nc(-c2ccccn2)sc2ccccc12,"binding, competition with immobilised ligand",1 µM,100%
CN(CCCC(F)(F)F)c1nccc(-c2cnn3ncccc23)n1,binding,1 µM,88%
O=C(c1ccc(Nc2ncc(Cl)c(-c3ccc(Cl)s3)n2)cc1)N1CCC(N2CCCC2)CC1,"binding, competition with immobilised ligand",1 µM,30%
COc1cnc(Nc2cccc(S(N)(=O)=O)c2)nc1N1CCN(c2ccccc2)C(=O)C1,"binding, competition with immobilised ligand",1 µM,100%
CS(=O)(=O)c1cc(C2(NC(=O)c3cncc4c3cnn4-c3ccc(F)cc3)CC2)ccn1,"cell-free assay, competition with immobilised ligand",1 µM,100%
FC(F)(F)Oc1cccc(-c2cnc3ccc(-c4ccncc4)nn23)c1,"cell-free assay, competition with immobilised ligand",5 µM,34%
O=C(NCc1ncc(C(F)(F)F)cc1Cl)c1ccc2c(c1)C1(CCS(=O)(=O)CC1)[C@@H](C1CC1)N2S(=O)(=O)c1ccc(F)cc1,"cell-free assay, competition with immobilised ligand",1 µM,84%
N[C@@H]1CCN(c2nccc(-c3cnn4ncccc34)n2)C1,binding,1 µM,99%
O=C(Nc1c[nH]nc1C(=O)NC1CCNCC1)c1cc(F)cc(F)c1,"binding, competition with immobilised ligand",1 µM,100%
CN(C)c1nccc(-c2cnn3ncccc23)n1,binding,1 µM,86%
CC(=O)c1c(NS(C)(=O)=O)c2cc(-c3ccc(Cl)cc3)c(-c3ccc(Cl)cc3Cl)nc2n(C)c1=O,"cell-free assay, competition with immobilised ligand",1 µM,96%
